Test results: ChEMBL document CHEMBL1145161, “Inhibitors of Trypanosoma cruzi trypanothione reductase revealed by virtual screening and parallel synthesis” (J Med Chem, 2005)

Tests used:
Trypanothione reductase [1] = biological target: T1, Trypanothione reductase (Trypanosoma cruzi, UniProt P28593); assay: (§1) Inhibitory constant against recombinant Trypanosoma cruzi trypanothione reductase was determined photometrically at 25 degree C in TR assay buffer (40 mM Hepes, 1 mM EDTA, pH 7.5)
Summary of the method: (§2)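 Spectrophotometric TR assay at 25 °C, 40 mM Hepes, 1 mM EDTA, pH 7.5; 100 μM NADPH, 10–15 mU TR; reaction started with TS2, A340 decrease followed. TS2 varied at several fixed inhibitor concentrations (e.g. 5, 10, 20 μM); Ki from slopes and x-axis intercepts of Lineweaver–Burk plots, Dixon plots also used; data at least in duplicate.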

[2] = biological target: Trypanothione reductase (Trypanosoma cruzi) (UniProt P28593); assay: Inhibitory activity (100 uM) against recombinant Trypanosoma cruzi trypanothione reductase was determined in presence of Trypanothione disulfide (40 uM)
Summary of the method: (§3)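 Recombinant T. cruzi TR, 10–15 mU, in 40 mM Hepes, 1 mM EDTA, pH 7.5, 25 °C, 100 μM NADPH; activity at fixed TS2 (40 or 110 μM) without and with 100 μM inhibitor; TS2 starts reaction, A340 decrease monitored; DMSO controls where needed. Inhibitor stocks 4 mM in DMSO or water.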

[3] = biological target: Trypanothione reductase (Trypanosoma cruzi) (UniProt P28593); assay: Inhibitory activity (100 uM) against recombinant Trypanosoma cruzi trypanothione reductase was determined in presence of Trypanothione disulfide (110 uM); summary of the method: as §3
[4] = biological target: Trypanothione reductase (Trypanosoma cruzi) (UniProt P28593); assay: as §1; summary of the method: as §2
[5] = biological target: T2, Glutathione reductase, mitochondrial (Homo sapiens) (UniProt P00390); assay: Inhibitory activity against human Glutathione reductase relative to GSSG (100 uM)
T2 sequence (whole entry): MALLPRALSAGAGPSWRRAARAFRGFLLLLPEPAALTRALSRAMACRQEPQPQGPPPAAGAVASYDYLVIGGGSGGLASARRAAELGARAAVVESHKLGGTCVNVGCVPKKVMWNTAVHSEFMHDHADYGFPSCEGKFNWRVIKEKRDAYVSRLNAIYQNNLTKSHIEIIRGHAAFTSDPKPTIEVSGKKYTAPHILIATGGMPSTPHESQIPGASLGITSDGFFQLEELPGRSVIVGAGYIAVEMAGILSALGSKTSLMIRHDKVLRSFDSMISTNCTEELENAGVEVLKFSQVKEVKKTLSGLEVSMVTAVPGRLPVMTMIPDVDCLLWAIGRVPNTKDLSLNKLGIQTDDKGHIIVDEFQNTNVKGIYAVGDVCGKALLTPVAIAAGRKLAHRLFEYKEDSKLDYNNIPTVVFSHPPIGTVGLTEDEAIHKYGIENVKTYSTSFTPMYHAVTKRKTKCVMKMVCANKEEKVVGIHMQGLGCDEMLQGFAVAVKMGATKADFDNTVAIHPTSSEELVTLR

[6] = biological target: T3, Glutathione reductase, mitochondrial (Homo sapiens, UniProt P00390); assay: (§4) Inhibitory constant against human glutathione reductase
T3 sequence (P00390 whole entry): T2 sequence (whole entry)
Summary of the method: (§5)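 Human GR kinetics in phosphate/KCl/EDTA buffer pH 6.9 at 25 °C, 100 μM NADPH, 5–10 mU GR; GSSG varied (40–1000 μM) at two fixed inhibitor levels, 120 and 240 μM; DMSO controls.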

Trypanothione reductase [7] = biological target: T1, Trypanothione reductase; assay: Competitive inhibitory constant against recombinant Trypanosoma cruzi trypanothione reductase was determined photometrically at 25 degree C in TR assay buffer (40 mM Hepes, 1 mM EDTA, pH 7.5); summary of the method: as §2
[8] = biological target: T2, Glutathione reductase, mitochondrial (Homo sapiens); assay: as §4; summary of the method: as §5
[9] = biological target: T2, Glutathione reductase, mitochondrial (Homo sapiens); assay: Percent inhibition of human glutathione reductase at 100 uM relative to 100 uM GSSG

Sequence of Trypanothione reductase (Trypanosoma cruzi) (P28593 whole entry, looked up): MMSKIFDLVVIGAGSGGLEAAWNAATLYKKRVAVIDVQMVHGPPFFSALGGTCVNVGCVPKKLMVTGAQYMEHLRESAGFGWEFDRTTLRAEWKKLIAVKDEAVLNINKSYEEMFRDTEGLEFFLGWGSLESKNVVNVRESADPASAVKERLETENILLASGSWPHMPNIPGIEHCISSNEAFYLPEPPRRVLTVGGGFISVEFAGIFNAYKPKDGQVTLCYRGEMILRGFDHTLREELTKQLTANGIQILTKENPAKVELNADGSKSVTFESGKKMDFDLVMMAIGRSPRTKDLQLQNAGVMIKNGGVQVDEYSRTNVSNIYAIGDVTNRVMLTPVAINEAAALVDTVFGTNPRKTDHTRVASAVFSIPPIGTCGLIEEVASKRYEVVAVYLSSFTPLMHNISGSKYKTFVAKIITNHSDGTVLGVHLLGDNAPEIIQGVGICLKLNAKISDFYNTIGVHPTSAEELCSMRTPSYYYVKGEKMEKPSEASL
T1 sequence (P28593 whole entry): as the sequence (P28593 whole entry, looked up) above

SMILES	inhibition [2]	inhibition [3]	other results
COc1cc(C(N)=Nc2ccc(Oc3ccc(N=C(N)c4ccc(OCc5ccccc5)c(OC)c4)cc3)cc2)ccc1OCc1ccccc1	–	–	Ki (Trypanothione reductase [1]): 2 µM
O=C(Cc1cccc2ccccc12)NCCNC(=O)C1(NC(=O)C(=O)c2ccc([N+](=O)[O-])cc2)CCNCC1	–	–	Ki (Trypanothione reductase [1]): 6.2 µM; Ki' [4]: 8.5 µM
N=C(NC1CCC(CC2CCC(NC(=N)c3cccs3)CC2)CC1)c1cccs1 (stereo not given)	17%	16%	–
N=C(NCCc1cccnc1)c1cccs1	< 10%	< 10%	–
N=C(NCCOCCOCCNC(=N)c1cccs1)c1cccs1	14%	< 10%	–
N=C(NCCOCCOCCNC(=N)c1cnccn1)c1cnccn1	11%	< 10%	–
CN1CCN(CCC/N=C(\N)c2cccs2)CC1	< 10%	< 10%	–
[H]/N=C(\N/C(=N/[H])NCCCCCCNC(=N)NC(=N)Nc1ccc(Cl)cc1)Nc1ccc(Cl)cc1 [CHLORHEXIDINE]	–	–	Ki (Trypanothione reductase [1]): 2 µM; Ki [6]: 192 µM
CN1CCN(CC/N=C(\N)c2ccc3[nH]ccc3c2)CC1	39%	31%	–
N=C(Nc1ccc(Oc2ccc(NC(=N)c3cccs3)cc2)cc1)c1cccs1	11%	12%	–
N=C(NC1CCC(CC2CCC(NC(=N)c3cnccn3)CC2)CC1)c1cnccn1 (stereo not given)	< 10%	< 10%	–
COc1cc(C(=N)NCCCCCCCCNC(=N)c2ccc(OCc3ccccc3)c(OC)c2)ccc1OCc1ccccc1	–	–	Ki (Trypanothione reductase [1]): 5 µM
N=C(NCCCCCCNC(=N)NC(=N)Nc1ccc(Cl)cc1)NC(=N)Nc1ccc(Cl)cc1	–	–	Ki' [8]: 210 µM
N=C(NCCc1cccnc1)c1sccc1Br	14%	15%	–
CN1CCN(CCC/N=C(\N)c2sccc2Br)CC1	< 10%	< 10%	–

More lines, main results first:

inhibition [2]	inhibition [3]	SMILES	other results
15%	< 10%	N=C(NCCCCCCCCNC(=N)c1cccs1)c1cccs1	–
95%	90%	COc1cc(C(=N)Nc2ccc(Oc3ccc(NC(=N)c4ccc(OCc5ccccc5)c(OC)c4)cc3)cc2)ccc1OCc1ccccc1	Ki' [4]: 22 µM; inhibition [5]: 45%
92%	85%	COc1cc(C(=N)NCCCCCCCCN=C(N)c2ccc(OCc3ccccc3)c(OC)c2)ccc1OCc1ccccc1	Ki' [4]: 47 µM
80%	69%	N=C(CCCCCCCC(=N)NCC#Cc1ccccc1)NCC#Cc1ccccc1	inhibition [5]: 5%; Ki (Trypanothione reductase [7]): 6 µM
94%	97%	COc1cc(C(=N)NC2CCC(CC3CCC(/N=C(\N)c4ccc(OCc5ccccc5)c(OC)c4)CC3)CC2)ccc1OCc1ccccc1 (stereo not given)	Ki (Trypanothione reductase [1]): 2 µM; Ki' [4]: 16 µM; inhibition [9]: 35%
